Reference: publication PMC6036231 (Journal of immunology (Baltimore, Md. : 1950), 2018)

Columns and labels:
PGE2-treated THP-1 cells = assay: Real-time chemotaxis; format: cell-based, human
How it was run: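 THP-1 cultured overnight with PGE2. Where stated, pre-incubated 15 min at room temperature with DMSO or 1 µM final antagonist. TAXIScan: 1 h migration at 37°C along gradients from 1 µl of 1 or 10 µM chemokine (1 µM CCL2 reference; no-stimulus basal). Frames every minute; cells tracked manually. FMI = y-axis distance/accumulated distance. Triplicate or quadruplicate runs per stimulus.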

primary human monocytes = assay: Real-time chemotaxis; format: cell-based; conditions: 1 μM ML145
How it was run: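 Monocytes isolated from healthy donor blood by negative selection (RosetteSep). Pre-incubated 15 min at room temperature in buffer with DMSO vehicle or 1 µM final antagonist. TAXIScan: 1 h migration at 37°C along gradients formed by 1 µl chemokine; no-stimulus basal. Images every minute; individual cells tracked manually; FMI parallel to gradient calculated per cell.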

GPR35b = GPR35b (Homo sapiens, UniProt Q9HC97); assay: Inositol phosphate assay, GPR35b with Gq-Gi1/2 chimera; format: cell-based; conditions: 30 minutes
human GPR35a [1] = target: T1, human GPR35a (Homo sapiens, UniProt Q9HC97); assay: Inositol phosphate assay, GPR35a with Gq-Gi1/2 chimera; format: cell-based; conditions: 30 minutes
human GPR35a [2] = target: T1, human GPR35a; assay: Inositol phosphate assay, GPR35a with Gq-G13 chimera; format: cell-based; conditions: 30 minutes
3xHA-GPR35 = 3xHA-GPR35 (Homo sapiens, UniProt Q9HC97); assay: GPR35 endocytosis assay, L1.2 clone 23; format: cell-based; conditions: 37°C, 15 minutes
How it was run: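 L1.2 clone stably expressing N-terminal 3xHA-GPR35 (G418 1 mg/ml selection, limiting-dilution cloning), 2 x 10^6 cells/ml in RPMI/0.1% BSA. Mixed with equal volume of buffer holding agonist (20, 10 or 2 µM reference agonist; 2 µM chemokine) or DMSO vehicle. Incubated 15 min at 4°C (basal) and 37°C (endocytosis). Surface receptor by flow cytometry: anti-HA (10 µg/ml), FITC secondary, TO-PRO3.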

rat GPR35 = rat GPR35 (Rattus norvegicus, UniProt Q33BM1); assay: BRET β-arrestin-2 recruitment assay, HEK293T cells, rat GPR35; format: cell-based
mouse GPR35 = mouse GPR35 (Mus musculus, UniProt Q9ES90); assay: BRET β-arrestin-2 recruitment assay, HEK293T cells, mouse GPR35; format: cell-based
How it was run: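 HEK293T cells transiently transfected with polyethylenimine to co-express mouse GPR35 and β-arrestin-2, used 48 h after transfection. β-arrestin-2 recruitment read by bioluminescence resonance energy transfer.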

THP-1 cells = assay: Real-time chemotaxis; format: cell-based, human; conditions: resting THP-1
How it was run: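 Resting THP-1 cells kept at 0.5 x 10^6/ml in supplemented RPMI 1640 with 10% FBS at 37°C, 5% CO2. TAXIScan: 1 h migration at 37°C along gradients from 1 µl of 1 µM or 10 µM chemokine (1 µM CCL2 reference); no-stimulus basal. Frames every minute; manual tracking. FMI = y-axis distance/accumulated distance. Pooled from 3 experiments, 3 movies per condition.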

CCR1 = target: T2, CCR1 (Homo sapiens, UniProt P32246); assay: Boyden chamber chemotaxis, CCR1 transfectants; format: cell-based; conditions: cleaved versus uncleaved chemokine
T2 sequence (P32246 1-355): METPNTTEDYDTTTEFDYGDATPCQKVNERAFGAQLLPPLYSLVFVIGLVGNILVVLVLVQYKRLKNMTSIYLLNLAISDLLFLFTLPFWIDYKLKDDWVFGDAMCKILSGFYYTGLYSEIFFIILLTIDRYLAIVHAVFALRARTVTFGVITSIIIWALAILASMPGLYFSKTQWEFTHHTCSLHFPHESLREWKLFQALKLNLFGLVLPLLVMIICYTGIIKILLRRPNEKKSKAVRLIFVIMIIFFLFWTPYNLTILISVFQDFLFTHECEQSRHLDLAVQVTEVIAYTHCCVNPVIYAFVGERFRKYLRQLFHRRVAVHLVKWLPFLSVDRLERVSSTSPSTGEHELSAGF
How it was run: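 Chemokine digested for 18 h at 37°C with 0.1-0.4 µg recombinant human chymase in 100 mM Tris-HCl (pH 7.8), 10 mM CaCl2; undigested half incubated alongside. Cleaved and uncleaved forms tested on CCR1 transfectants in 96-well Boyden chambers: 5 h migration, 37°C, 5% CO2. Migrated cells quantified by ATP luminescence (Cell Titer-Glo); chemotactic index = response/buffer-alone basal; n=3.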

[3] = target: T3, recombinant human chymase (Homo sapiens, UniProt P23946); assay: Chemokine digestion with chymase, SDS-PAGE; format: biochemical; conditions: 18hr incubation, 37°C
T3 sequence (P23946 22-247): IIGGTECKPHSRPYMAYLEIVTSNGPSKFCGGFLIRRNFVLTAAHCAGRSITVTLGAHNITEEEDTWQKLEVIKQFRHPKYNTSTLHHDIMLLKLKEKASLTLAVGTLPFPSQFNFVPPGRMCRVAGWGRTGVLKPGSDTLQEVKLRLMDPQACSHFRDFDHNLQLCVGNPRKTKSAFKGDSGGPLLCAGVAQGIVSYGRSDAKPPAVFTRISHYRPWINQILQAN
How it was run: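 20 µg chemokine in 100 mM Tris-HCl pH 7.8, 10 mM CaCl2, split; one half given 0.1-0.4 µg chymase; both 18 h at 37°C. Samples in Tris-glycine SDS buffer heated 95°C 10 min, run on 4-12% Bis-Tris gels at 150 V for 50 min. Fixed in 25% isopropanol/10% acetic acid, stained with 0.25% Coomassie G-250 2 h, destained overnight; n=3.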

T1 sequence (Q9HC97 whole entry): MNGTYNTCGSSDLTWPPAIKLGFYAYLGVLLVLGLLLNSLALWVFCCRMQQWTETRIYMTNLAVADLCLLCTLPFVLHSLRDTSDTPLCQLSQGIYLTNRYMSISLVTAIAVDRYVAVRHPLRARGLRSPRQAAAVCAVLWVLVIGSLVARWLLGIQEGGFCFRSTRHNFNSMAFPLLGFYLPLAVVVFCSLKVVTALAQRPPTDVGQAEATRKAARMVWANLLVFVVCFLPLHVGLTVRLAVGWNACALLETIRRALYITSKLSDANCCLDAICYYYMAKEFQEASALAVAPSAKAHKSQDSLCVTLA
Chain of 3xHA-GPR35 (Q9HC97 whole entry): as above
Chain of rat GPR35 (Q33BM1 1-306): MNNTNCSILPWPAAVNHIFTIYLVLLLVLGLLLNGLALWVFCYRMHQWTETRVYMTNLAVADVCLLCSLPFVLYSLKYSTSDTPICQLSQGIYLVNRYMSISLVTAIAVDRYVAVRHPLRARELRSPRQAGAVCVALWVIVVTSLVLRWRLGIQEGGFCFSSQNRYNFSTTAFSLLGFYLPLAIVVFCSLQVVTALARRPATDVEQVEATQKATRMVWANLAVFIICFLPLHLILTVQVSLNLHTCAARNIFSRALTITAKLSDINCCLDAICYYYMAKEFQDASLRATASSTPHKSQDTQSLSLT
Chain of GPR35b (Q9HC97 1-340 isoform Q9HC97-2): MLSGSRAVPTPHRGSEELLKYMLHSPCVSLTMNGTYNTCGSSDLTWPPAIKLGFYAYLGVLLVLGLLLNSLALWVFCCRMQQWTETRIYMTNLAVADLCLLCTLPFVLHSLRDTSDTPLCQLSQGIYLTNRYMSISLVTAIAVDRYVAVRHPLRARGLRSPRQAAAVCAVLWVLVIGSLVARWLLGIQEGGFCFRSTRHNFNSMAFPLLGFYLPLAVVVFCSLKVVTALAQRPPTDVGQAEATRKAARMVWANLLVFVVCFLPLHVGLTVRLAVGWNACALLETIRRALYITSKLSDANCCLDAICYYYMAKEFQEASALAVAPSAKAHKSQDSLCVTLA
Chain of mouse GPR35 (Q9ES90 whole entry): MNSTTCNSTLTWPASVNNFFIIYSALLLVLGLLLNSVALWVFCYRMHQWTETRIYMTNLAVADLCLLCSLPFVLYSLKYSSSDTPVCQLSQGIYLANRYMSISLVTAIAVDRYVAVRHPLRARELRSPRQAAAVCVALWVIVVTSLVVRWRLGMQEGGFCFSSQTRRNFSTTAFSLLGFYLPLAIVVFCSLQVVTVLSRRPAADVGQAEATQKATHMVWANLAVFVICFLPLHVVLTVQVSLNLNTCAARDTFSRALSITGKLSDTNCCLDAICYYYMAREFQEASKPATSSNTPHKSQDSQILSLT

CC(/C=C1\SC(=S)N(CCCC(=O)Nc2ccc(C(=O)O)c(O)c2)C1=O)=C\c1ccccc1 [ML145]
effect of pre-exposure on response of cells to 1μM CXCL17 (PGE2-treated THP-1 cells; 1 μM ML145, 15 minutes pre-incubation): no inhibitory effect
effect of pre-treatment on monocyte migration to CXCL17 (primary human monocytes): unaffected

N#Cc1cc(NC(=O)C(=O)O)c(Cl)c(NC(=O)C(=O)O)c1 [lodoxamide]
pEC50, inositol phosphate production (GPR35b): 9.05 +/- 0.07
pEC50, inositol phosphate production (human GPR35a [1]): 8.64 +/- 0.08
pEC50, inositol phosphate production (human GPR35a [2]): 9.13 +/- 0.24
endocytosis of GPR35 (3xHA-GPR35; 1 μM and 10μM): Significant endocytosis
endocytosis of GPR35, direct comparison (3xHA-GPR35; 1 μM): significant endocytosis

CCCOc1ccccc1-c1nc2nn[nH]c2c(=O)[nH]1 [zaprinast]
EC50 (rat GPR35): 91.2 nM
EC50 (mouse GPR35): 1050 nM

CCL2: chemokine purchased from Peprotech EC
forward migration index (FMI‖) versus basal (THP-1 cells; 1μM): significant response
cell migration versus basal (THP-1 cells; gradient from 1μl of 1μM, 1 hour): many more cells were observed to migrate
forward migration index (FMI‖) versus basal (PGE2-treated THP-1 cells; 1μM, PGE2-treated THP-1): significantly greater than the basal response
increase in the number of migrating cells versus basal (PGE2-treated THP-1 cells; 1μM, PGE2-treated THP-1): 6 fold

B1: CCL15: CC-chemokine with extended N-terminus, purchased from Peprotech EC (protein, UniProt Q16663 22-113, looked up)
C-C motif chemokine 15: QFTNDAETELMMSKLPLENPVVLNSFHFAADCCTSYISQSIPCSLMKSYFETSSECSKPGVIFLTKKGRQVCAKPSGPGVQDCMKKLKPYSI
effect of chymase cleavage on chemotactic potency (CCR1): increased potency
cleavage by chymase [3]: cleaved

B2: CCL23: CC-chemokine with extended N-terminus, purchased from Peprotech EC (protein, UniProt P55773 22-120, looked up)
C-C motif chemokine 23: RVTKDAETEFMMSKLPLENPVLLDRFHATSADCCISYTPRSIPCSLLESYFETNSECSKPGVIFLTKKGRRFCANPSDKQVQVCMRMLKLDTRIKTRKN
effect of chymase cleavage on chemotactic potency (CCR1): increased potency
cleavage by chymase [3]: cleaved
